This passage reports Ki and Activity results from ChEMBL document CHEMBL1155130, “Selective angiotensin II AT2 receptor agonists: Benzamide structure-activity relationships” (Bioorg Med Chem, 2008).

SMILES strings stand for the structures. Active and inactive are the calls of the source. No cut-off for these calls is given here.

For test [1], the target named is AT2 receptor (Sus scrofa, UniProt A0A4X1W622). As to the kind of experiment: Displacement of [125]Ang2 from AT2 receptor in pig uterus membrane. In kind it is cell membranes.
Test [2] deals with NG108-15. The experiment in a line: Effect on cellular morphology of mouse rat hybrid NG108-15 cells assessed as induction of neurite outgrowth. In kind it is functional, cell-based. An outline of the steps:
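NG108-15 cells (passage 18–28) grown in DMEM/10% FBS/HAT/gentamycin, 37 °C, 7% CO2. Plated at 3.6 × 10^4 cells per 35 mm dish, dosed daily for 3 days starting 24 h after plating, ± AT2 antagonist PD 123,319 added 30 min before. Phase-contrast micrographs on day 4. Cells with a neurite longer than one cell body counted as % of total (≥290 cells). Three independent experiments, duplicates, mean ± SEM.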

The target of test [3] is T1, Type-1 angiotensin II receptor A (Rattus norvegicus, UniProt P25095).
T1 sequence (P25095 whole entry): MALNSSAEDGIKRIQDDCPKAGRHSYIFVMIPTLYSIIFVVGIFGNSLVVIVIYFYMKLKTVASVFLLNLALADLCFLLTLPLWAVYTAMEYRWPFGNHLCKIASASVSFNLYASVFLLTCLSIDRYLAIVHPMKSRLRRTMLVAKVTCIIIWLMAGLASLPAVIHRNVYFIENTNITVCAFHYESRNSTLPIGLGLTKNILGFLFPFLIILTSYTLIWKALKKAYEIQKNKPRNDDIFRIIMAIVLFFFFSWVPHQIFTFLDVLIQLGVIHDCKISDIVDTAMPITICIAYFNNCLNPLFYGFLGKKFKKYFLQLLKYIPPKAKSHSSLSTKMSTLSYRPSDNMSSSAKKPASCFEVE
As to the kind of experiment: Displacement of [125]Ang2 from AT1 receptor in rat liver membrane. Type of test: cell membranes. An outline of the steps:
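Rat liver membranes (5 mg original tissue per tube) incubated with [125I]Ang II (80,000–85,000 cpm, 0.03 nM) and varying test concentrations in 50 mM Tris–HCl pH 7.4, 100 mM NaCl, 10 mM MgCl2, 1 mM EDTA, 0.025% bacitracin, 0.2% BSA; 25 °C, 2 h. GF/B filtration, gamma counting; one-site fit; triplicate.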

What is called Ki is the equilibrium dissociation constant of an inhibitor or competing ligand from its target. A higher Ki goes with lower affinity. As for `CCCCOC(=O)NS(=O)(=O)c1sc(CC(C)C)cc1-c1ccc(C(=O)N(CC)CC)cc1`, the figures for the inhibition constant (Ki) in test [1] and in test [3] were 3 nM and more than 10000 nM, respectively. In addition, the outcome in test [2] was Active.

For the molecule `CCCCOC(=O)NS(=O)(=O)c1ccc(Cc2ccccc2)cc1-c1ccc(C(=O)N(CC)CC)cc1`, the Ki in test [1] was 162 nM; in test [3] it was more than 10000 nM.

For the molecule `CCCCOC(=O)NS(=O)(=O)c1ccc(Oc2ccccc2)cc1-c1ccc(C(=O)N(CC)CC)cc1`, the Ki was 91.7 nM in test [1] and more than 10000 nM in test [3].

As for `CCCCOC(=O)NS(=O)(=O)c1sc(CC(C)C)cc1-c1ccc(C(=O)N2CCCCC2)cc1`, the values for the Ki in test [1] and in test [3] were 3.2 nM and more than 10000 nM, respectively.

For `CCCCOC(=O)NS(=O)(=O)c1sc(CC(C)C)cc1-c1ccc(C(=O)N(C)C)cc1`, the Ki in test [1] was 36.9 nM; in test [3], more than 10000 nM.

With `CCCCOC(=O)NS(=O)(=O)c1sc(CC(C)C)cc1-c1ccc(C(=O)N(C)Cc2ccccc2)cc1`, the inhibition constant (Ki) in test [1] was 31.5 nM; in test [3], more than 10000 nM.

As to `CCCCOC(=O)NS(=O)(=O)c1cc(Cc2ccccc2)ccc1-c1ccc(C(=O)N(CC)CC)cc1`, the values for the Ki in test [1] and in test [3] were 300 nM and more than 10000 nM, respectively.

Consider `CCCCOC(=O)NS(=O)(=O)c1sc(CC(C)C)cc1-c1ccc(C(=O)NC2CCCCC2)cc1`, for which the Ki in test [1] is 6.4 nM; in test [3] it was more than 10000 nM.

Take `CCCCOC(=O)NS(=O)(=O)c1sc(CC(C)C)cc1-c1ccc(C(=O)N2CCCC2)cc1`: the Ki is 6.4 nM in test [1] and more than 10000 nM in test [3].

Take `CCCCOC(=O)NS(=O)(=O)c1ccc(-c2ccccc2)cc1-c1ccc(C(=O)N(CC)CC)cc1`: the inhibitory constant (Ki) in test [1] is 52 nM; in test [3], more than 10000 nM. The outcome in test [2] was Active.

Take `CCCCOC(=O)NS(=O)(=O)c1sc(CC(C)C)cc1-c1ccc(C(=O)NC(C)C)cc1`: the inhibition constant Ki in test [1] is 2.6 nM; in test [3], more than 10000 nM.

For `CCCCOC(=O)NS(=O)(=O)c1ccc(CC(C)C)cc1-c1ccc(Cn2c(CC)nc3c(C)cc(C)nc32)cc1`, the values for the inhibition constant Ki in test [1] and in test [3] were 0.7 nM and 2.1 nM, respectively.

In the case of `CCCCOC(=O)NS(=O)(=O)c1sc(CC(C)C)cc1-c1ccc(C(=O)NCc2ccccc2)cc1`, the figures for the Ki in test [1] and in test [3] were 1 nM and more than 10000 nM, respectively. In addition, in test [2], the outcome was Active.

With `CCCCOC(=O)NS(=O)(=O)c1sc(CC(C)C)cc1-c1ccc(C(=O)Nc2nccs2)cc1`, the Ki in test [1] was 10.9 nM; in test [3], more than 10000 nM.

On to `CCCCOC(=O)NS(=O)(=O)c1cc(CC(C)C)ccc1-c1ccc(C(=O)N(CC)CC)cc1`, for which the inhibition constant Ki is 122 nM in test [1] and more than 10000 nM in test [3].

For the molecule `CCCCOC(=O)NS(=O)(=O)c1ccc(CC(C)C)cc1-c1ccc(C(=O)N(CC)CC)cc1`, the Ki in test [1] is 144 nM; in test [3], more than 10000 nM.

As for `CCCCOC(=O)NS(=O)(=O)c1ccccc1-c1ccc(C(=O)N(CC)CC)cc1`, the figures for the Ki in test [1] and in test [3] were 402 nM and more than 10000 nM, respectively.

`CCCCOC(=O)NS(=O)(=O)c1sc(CC(C)C)cc1-c1ccc(Cn2c(CC)nc3c(C)cc(C)nc32)cc1`: the Ki in test [1] stood at 2 nM; in test [3], 1.1 nM.

Take `CCCCOC(=O)NS(=O)(=O)c1sc(CC(C)C)cc1-c1ccc(C(=O)N2CCOCC2)cc1`: the inhibition constant (Ki) is 348 nM in test [1] and more than 10000 nM in test [3].

Turning to `CCCCOC(=O)NS(=O)(=O)c1sc(CC(C)C)cc1-c1ccc(C(N)=O)cc1`, the inhibition constant Ki was 106 nM in test [1] and more than 10000 nM in test [3].

With `CCCCOC(=O)NS(=O)(=O)c1sc(CC(C)C)cc1-c1ccc(CN(C)C(C)=O)cc1`, the inhibition constant (Ki) in test [1] was 8.8 nM; in test [3], more than 10000 nM.

In turn, `CCCCOC(=O)NS(=O)(=O)c1ccc(CC(C)C)cc1-c1ccc(Cn2ccnc2)cc1` displayed a Ki in test [3] of more than 10000 nM.

Regarding `CCCCOC(=O)NS(=O)(=O)c1sc(CC(C)C)cc1-c1ccc(C(=O)NC2CC2)cc1`, the Ki in test [1] was 10.5 nM; in test [3], more than 10000 nM.

Molecule `CCCCOC(=O)NS(=O)(=O)c1sc(CC(C)C)cc1-c1ccc(Cn2ccnc2)cc1` [BULOXIBUTID] returned a Ki in test [3] of more than 10000 nM.

Regarding `CCCCOC(=O)NS(=O)(=O)c1sc(CC(C)C)cc1-c1ccc(CC(=O)N(C)C)cc1`, the figures for the Ki in test [1] and in test [3] were 7 nM and more than 10000 nM, respectively.
